ABCB6 inh 2: ABCB6 transporter inhibitors, primary screen, K562-ABCB6 cells, flow cytometry, MLPCN library; ATP-binding cassette sub-family B member 6 (Homo sapiens), Q9NP58; K562-ABCB6 porphyrin accumulation, 1 h; stronger effect = lower value; fluorescence ratio to DMSO, % at 10 µM; 360,000 tested, 0.19% active;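 active = fluorescence ratio to DMSO below 75%, the collection mean minus 3 SD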;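 also: signal is porphyrin accumulated inside mitochondria; 100% equals median channel fluorescence of DMSO control wells; lower ratio means ABCB6 inhibition with less porphyrin fluorescence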
Arr AP2 block: inhibitors of beta-arrestin/AP2 binding, primary screen, biochemical, GPCR trafficking, flow cytometry; beta-arrestin 1 C-terminal peptide binding to AP2 beta2-adaptin appendage (human); FITC-arrestin peptide / GST-AP2 beads; AP2 beta2 appendage carries R879A mutation; inhibition, % at 10 µM; 340,000 tested, 0.31% active;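 active = inhibition above a set limit, near 3 SD of compounds lacking own fluorescence, cut at about 54% in these data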;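 also: plate controls were DMSO wells for no effect and 5 µM unlabelled arrestin peptide for full effect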
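System: GST-AP2 R879A glutathione beads; medium: PBS, Tween 20 0.05%, BSA 0.1%; reagent: fluorescein-tagged arrestin peptide at 50 nM final; schedule: pre-incubation 12 min, peptide binding 1 h, room temperature; detection: flow cytometry, FL1 (488/535 nm); read-out: inhibition as reduced fluorescein signal on beads, percent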
PG9 binder: binders of HIV-1 gp120 antibody PG9, primary screen, biochemical, TR-FRET | HIV-1 gp120 / PG9 antibody interaction | TR-FRET gp120-PG9 antibody binding | inhibition, % at 6.7 µM | 360,000 tested, 0.43% active; in the data active = inhibition above about 8.5%
hiPSC survival: enhancers of single-cell hiPSC survival, primary screen, ATPlite luminescence; 100% = ROCK inhibitor wells, 0% = DMSO; survival enhancement, % at 20 µM; 360,000 tested, 0.044% active; in the data active = survival enhancement above about 18%;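 also: cells exposed to compounds for 16 hours before the ATP read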
PG9 bind confirm: binders of anti-gp120 antibody PG9, confirmation, biochemical, TR-FRET; inhibition, % at 6.7 µM; shares compounds with PG9 binder; AID 651571, 2012; TR-FRET PG9 antibody binding; 1,500 tested, 90% active; in the data active = inhibition above about 9%
PGV04 Ab binding: binders of control antibody PGV04, counter-screen for PG9 antibody binder project, biochemical, TR-FRET, distinct HIV envelope site; shares compounds with PG9 binder; TR-FRET PGV04 antibody-gp120 binding; inhibition, % at 6.7 µM; 1,500 tested, 95% active; AID 651604, 2012; in the data active = inhibition above about 9.5%
PG9 bind DR: small-molecule binders of antibody PG9, dose response, biochemical, TR-FRET, HIV-1 gp120 antibody; 95 tested, under 10 active; shares compounds with PG9 binder; IC50, µM; AID 651848, 2012; TR-FRET PG9 antibody-gp120 binding inhibition; in the data active = IC50 below about 10 µM
PGV04 binding DR: binders of control antibody PGV04, dose response, counter-screen for PG9 antibody binder project, biochemical, TR-FRET, distinct HIV envelope site; shares compounds with PG9 binder; TR-FRET binding to control antibody PGV04; IC50, µM; 95 tested, 20% active; AID 651937, 2012
PG126 binding DR: binders of control antibody PG126, dose response, counter-screen for PG9 antibody binder project, biochemical, TR-FRET, distinct HIV envelope site; shares compounds with PG9 binder; TR-FRET binding to antibody PG126, counterscreen; IC50, µM; 95 tested, 20% active
Starred values were filed as active, the others as inactive; i = inactive; . = no result given. Rows were chosen to be rich in hits. Some 0.89% of all compounds tested hit in one or more screens of this group. Rule as the data show it, unless noted: active = IC50 below about 9 µM; inactive = the rest.

SMILES	ABCB6 inh 2	Arr AP2 block	PG9 binder	hiPSC survival	PG9 bind confirm	PGV04 Ab binding	others
O=C(C1=C(O)C(=O)N(CCN2CCOCC2)C1c1ccc(Br)cc1)c1cc2ccccc2o1 (stereo not given)	104	47	6	-1	.	.
O=C(Nc1ccc(F)cc1Cl)c1ccc2c(=O)n3c(nc2c1)CCCCC3	98	5	29*	-4	30*	9.7*	PG9 bind DR=>67;PGV04 binding DR=i;PG126 binding DR=i
Nn1c(SCC(=O)NC2CCCCC2)nnc1-c1ccc(Cl)cc1	95	-9	4	-2	.	.
O=C(O)c1ccccc1CSc1nnc2c(n1)[nH]c1ccccc12	97	4	11*	-1	21*	24*
O=C(CSc1ncccc1-c1nc2ccccc2[nH]1)N1CCc2ccccc21	104	4	14*	2	21*	33*
COc1ccc(C(=O)N(C)[C@H]2C[C@H]3c4[nH]c5c(-c6ccccc6)cccc5c4CCN3C(=O)[C@H]2[C@H](C)O)cc1	.	.	0	.	.	.
COc1cccc(CNC(=O)[C@H]2CCCN2C(=O)[C@H]2CCCN2C(=O)c2ccc(F)c(C(F)(F)F)c2)c1	.	.	-1	.	.	.
O=C(NCc1ccccc1)[C@@H]1CCCN1C(=O)[C@H]1CCCN1C(=O)c1ccccc1F	.	.	-1	.	.	.
CCOC(=O)c1ccccc1NC(=O)Cn1c(=O)n(Cc2ccccc2)c(=O)c2c(C)c(C)sc21	98	8	12*	-2	5	7
COc1ccc(C2CC(=O)C(c3ccccc3OC)=CN2Cc2ccccc2)cc1 (stereo not given)	.	.	-1	.	.	.
COc1cc(C=NN=c2sc3ccccc3n2C)ccc1OCCO	.	.	-1	.	.	.
CSc1ccc(C(=O)NC2CCSc3ccccc32)cc1 (stereo not given)	99	8	16*	0	11*	10*	PG9 bind DR=>67;PGV04 binding DR=i;PG126 binding DR=i
CC(=O)c1cccc(NC(=O)CNC(=O)c2sc3ccccc3c2Cl)c1	120	19	15*	0	17*	41*
O=C(CCCn1c(=O)c2cccn2c2cccnc21)NCc1cccc(Br)c1	91	25	23*	0	31*	41*
Cc1ccc(-c2cc(C(=O)O)c3cc(Br)ccc3n2)o1	126	15	14*	10	10*	20*
CCc1cccc(NC(=O)Cn2c(=O)c3cccn3c3ccccc32)c1	95	27	26*	-1	28*	36*
COC(=O)C1=C(C)N(Cc2ccccc2C(F)(F)F)C(=NCc2ccccc2)NC1c1ccc(Cl)cc1 (stereo not given)	.	.	-1	.	.	.
O=C(Cc1ccccc1)Nc1ccc(C(=O)NCC2COc3ccccc3O2)cc1 (stereo not given)	80	27	-1	0	.	.
Cc1cccc(NC(=O)CSc2cccc[n+]2[O-])c1C	94	0	16*	1	9.3*	11*
CCCN(CCC)CCN1CCN(C(=O)[C@H](CCc2ccccc2)NC(=O)[C@H]2O[C@@H](n3cnc4c(N)ncnc43)[C@H](O)[C@@H]2O)CC1	.	.	-1	.	.	.
Cc1nn(CC(=O)Nc2ccc(Cl)cc2Cl)c(=O)c2ccccc12	101	-4	9.1*	0	25*	40*
Cc1ccccc1CN1[C@@H](C)[C@H](c2ccccc2)Oc2cccc(NCCc3ccccc3)c2S1(=O)=O	.	.	1	.	.	.
CC(C)(C)c1cccc(N/C(=C\C(=O)c2ccccc2)c2ccccc2)c1	.	.	0	.	.	.
Cc1[nH]c2ccccc2c1CC(=O)Nc1ccc(Nc2cccnc2)c(-c2ccc(Cl)c(Cl)c2)c1	.	.	0	.	.	.
Cc1cc(Oc2cccnc2)ccc1NC(=O)CCc1c[nH]c2ccccc12	.	.	-1	.	.	.
SMILES	ABCB6 inh 2	Arr AP2 block	PG9 binder	hiPSC survival	PG9 bind confirm	PGV04 Ab binding	others
COCCN(CCOC)C(=O)c1c[nH]c2ccc(S(=O)(=O)N(C)c3ccc(F)cc3)cc2c1=O	100	3	9.6*	-1	11*	12*
CC(C)[C@H](NC(=O)c1ccccc1)C(=O)N1CCC[C@H]1C(=O)NCCc1ccccc1Cl	.	.	2	.	.	.
CCN1C(=O)N[C@H]2C[C@@H](c3ccccc3)[C@@H](C)[C@@H](C(=O)N3CCCC3)C[C@H]21	.	.	1	.	.	.
COc1cccc(C2/C(=C(\O)c3ccc4c(c3)OCCO4)C(=O)C(=O)N2Cc2cccnc2)c1 (stereo not given)	99	-5	23*	0	30*	35*
CN(Cc1c(O)ccc2c1oc(=O)c1ccccc12)C1CCCCC1	98	-2	9.9*	-1	12*	17*
Cc1nn(-c2ccccc2)c2sc(C(=O)NNC(=O)COc3cccc4ccccc34)cc12	98	-5	10*	3	11*	20*
C[C@@H]1ON(C)[C@H]2C[C@H]3c4cc(Br)ccc4CCN3C[C@@H]12	.	.	-1	.	.	.
CCOC(=O)N(C)[C@H]1C[C@H]2c3cc(-c4ccccc4C)ccc3CCN2C[C@H]1[C@H](C)O	.	.	2	.	.	.
COc1ccc(OC)c(Nc2nc(-c3ccccc3O)nc3ccccc23)c1	98	-3	50*	0	51*	75*
O=c1c(Br)c(Br)cnn1-c1ccccc1	75	-15	13*	0	18*	28*
COc1cc2[nH]c(=S)n(NC(=O)c3ccccc3)c(=O)c2cc1OC	99	1	16*	1	18*	16*	PG9 bind DR=>67;PGV04 binding DR=i;PG126 binding DR=i
COc1ccc(C(=O)CSc2nnc(-c3cc(C)on3)o2)cc1	97	6	19*	0	23*	49*
COC(=O)Nc1nc(-c2ccccc2)c(C(=O)c2ccc(Cl)cc2)s1	84	19	44*	3	44*	65*
C[C@H]1COc2cc(N3CCOCC3)ccc2S(=O)(=O)N1	.	.	0	.	.	.
COc1ccc2c(COC(=O)c3n[nH]c4ccccc34)cc(=O)oc2c1	92	8	62*	-3	53*	57*

Compound activity as filed in PubChem BioAssay.
